Screening data deposited in PubChem BioAssay by several laboratories.
Only some compounds are listed: those with a hit (about 1.3% of all), similar ones and a draw of the others.
GRK2 inh: compounds blocking aptamer binding on GRK2 – biochemical, human GRK2, bead flow cytometry, HTS, primary screen; FAM-aptamer displacement from GRK2; 330,000 tested, 0.59% active; inhibition of aptamer binding, % at 10 µM;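 active = inhibition of aptamer binding above 40%, roughly 3 SD of noise, on plates passing a quality check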;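 note: median bead fluorescence of bound FAM aptamer so fluorescent compounds give negative values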
Target sequence (P25098 whole entry, looked up): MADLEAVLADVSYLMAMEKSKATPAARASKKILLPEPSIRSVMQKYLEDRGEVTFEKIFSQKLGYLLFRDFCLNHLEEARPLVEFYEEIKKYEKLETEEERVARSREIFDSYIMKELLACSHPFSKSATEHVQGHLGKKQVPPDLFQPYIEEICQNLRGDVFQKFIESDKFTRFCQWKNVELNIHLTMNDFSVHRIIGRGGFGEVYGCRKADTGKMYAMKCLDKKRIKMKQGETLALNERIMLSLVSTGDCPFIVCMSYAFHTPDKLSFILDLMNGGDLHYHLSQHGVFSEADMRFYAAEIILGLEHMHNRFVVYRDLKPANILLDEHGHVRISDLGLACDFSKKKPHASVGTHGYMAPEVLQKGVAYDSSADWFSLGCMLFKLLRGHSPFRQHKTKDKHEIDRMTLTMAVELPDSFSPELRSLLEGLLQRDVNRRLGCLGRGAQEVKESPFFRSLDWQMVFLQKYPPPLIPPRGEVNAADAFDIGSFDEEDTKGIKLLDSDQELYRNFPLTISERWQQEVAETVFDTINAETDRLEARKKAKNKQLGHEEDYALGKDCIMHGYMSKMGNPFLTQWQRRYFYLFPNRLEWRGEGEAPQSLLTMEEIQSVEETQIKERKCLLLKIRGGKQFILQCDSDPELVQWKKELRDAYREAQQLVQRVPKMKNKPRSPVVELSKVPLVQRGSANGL
procasp7 counter: procaspase-7 activators, primary screen, counter-screen for procaspase-3 activator project, biochemical, absorbance, HTS, human; Caspase-7 (Homo sapiens), P55210; recombinant procaspase-7, Ac-DEVD-pNA absorbance 405 nm; D23A/D198A/D206A triple mutant, cannot self-cleave; scale: DMSO 0, 5 µM enzyme 100; activation, % at 8.5 µM; 330,000 tested, 0.093% active; AID 463210, 2010;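 active = percent activation above the screen-wide mean plus 3 SD, cut at about 25% in these data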
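Detection: p-Nitroaniline absorbance at 405 nm, read at 0 and 120 min; system: Uncleavable procaspase-7 mutant enzyme; evaluation: % activation from two-timepoint absorbance difference, scaled to controls; times: 1 h enzyme–compound preincubation and 2 h substrate reaction, both 25 °C; buffer or medium: Zinc-free HEPES pH 7.4 with 300 mM NaCl, 0.01% Triton X-100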
proCasp3 act: activators of human procaspase-3 D3A mutant, primary screen, biochemical, absorbance, PC-3 D3A mutant, single concentration; Caspase-3 (Homo sapiens), P42574; recombinant procaspase-3 D3A, Ac-DEVD-pNA absorbance 405 nm; activation, % at 8.5 µM; 330,000 tested, 0.11% active; AID 463141, 2010;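 active = activation above the mean of all tested compounds plus 3 SD, cut at about 21% in these data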;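 note: 0% = DMSO alone and 100% = DMSO wells spiked with extra 5 µM PC-3 D3A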
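Assay system – Procaspase-3 D3A mutant, all three cleavage aspartates alanine · Controls – DMSO-only low control, 5 µM PC-3 D3A high control · Schedule – 1 h compound preincubation, 2 h substrate hydrolysis at 25 °C · Signal – 405 nm absorbance of p-nitroaniline, reads at 0 and 120 min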
Lipid droplet: inhibitors of hepatocyte lipid droplet formation, primary screen, imaging, high-throughput imaging, BODIPY stain; inhibition, % at 6.5 µM; AML12 mouse hepatocytes, oleate lipid droplets; AID 1656, 2009; 240,000 tested, 0.4% active;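 active = lipid droplet intensity inhibited by at least 50%, with more than 500 cells counted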
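Assay system: AML12 hepatocytes (mouse); Probe or stimulus: oleic acid at 100 µM to induce lipid droplet formation; Dosing: compound at 6.5 µM only; Schedule: compound with oleate, overnight; Detection: fluorescence imaging, 20x objective, two fields per well; Measure: % inhibition of lipid droplet signal.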
VLA-4 inh: inhibition in human VLA-4 binding assay, primary screen, VLA-4 allosteric modulator project, MLPCN library, flow cytometry, VLA-4 expressing cells | 330,000 tested, 0.2% active | inhibition, % (about 7 µM as worked out from the volumes in the protocol) | ligand binding flow cytometry | Integrin alpha-4 (Homo sapiens), P13612 | AID 2557, 2010; in the data active = inhibition above about 50%
GASC-1 inh: inhibitors of GASC-1 histone demethylase, primary screen, biochemical, fluorescence, DELFIA europium; Lysine-specific demethylase 4C (Homo sapiens), Q9H3R0; GST-JMJD2C(1-420) H3K9me3 demethylation; inhibition, % at 2.35 µM; 330,000 tested, 0.069% active;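 active = more than half of a compound's replicate wells show inhibition beyond 50%, single wells judged on their own value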;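 note: signal counts dimethyl H3K9 product captured on neutravidin plate; 0% = median of DMSO wells and 100% = 0.3 times that DMSO median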
VLA-4 allo CP: retest of VLA-4 allosteric modulators, confirmation, cell-based, cherry-picked plates, U937, HUTS-21 LIBS antibody | shares compounds with VLA-4 inh | 1,300 tested, 2% active | inhibition, % at 6.7 µM | U937 cells, HUTS-21 LIBS mAb binding, flow cytometry; LDV ligand present at threefold Kd; in the data active = inhibition above about 40%;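 note: 0% = ligand without compound and 100% = no ligand background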
Starred values were filed as active, the others as inactive; . = no result given.

SMILES	GRK2 inh	procasp7 counter	proCasp3 act	Lipid droplet	VLA-4 inh	GASC-1 inh	VLA-4 allo CP
Cc1ccc(C(=O)NC(=S)Nc2ccc(NC(=O)c3cccc(Cl)c3)cc2)cc1	.	12	6	24	47	3	8
Cc1noc(C)c1S(=O)(=O)Nc1ccc(C(C)C)cc1	0	10	7	-10	4	14	.
COc1ccccc1CNC(=O)C1CC2Cn3c(nc4cc(C)c(C)cc43)C2N1C (stereo unspecified)	5	-6	5	.	-12	-20	.
CCCc1cc(=O)[nH]c(-n2[nH]c3c(c2=O)CCCC3)n1	0	-3	-2	.	-6	-8	3
CCOCCCNC(=O)/C(C#N)=C/c1cc(Br)c(O)c(Br)c1	.	.	.	-7	.	-7	22
CCn1cc2nc(SCC(=O)Nc3ccc(F)cc3F)n(Cc3ccccc3)c(=O)c2n1	1	5	-6	-1	7	-34	.
COc1cc(C(=O)N2CCCCC2)ccc1OCC(=O)Nc1ccc(F)cc1	0	13	7	.	8	.	.
CCOc1ccc(N(CC(=O)Nc2ccc(OC)cc2)S(=O)(=O)c2c(C)[nH]c(=O)[nH]c2=O)cc1	2	4	3	0	57*	12	0
Cc1ccc(NC(=O)CCC(=O)N/N=C/c2cccs2)cc1	4	12	4	-2	21	2	.
CC1=C(C(=O)OCC2CCCO2)C(c2ccncc2)C2=C(CCCC2=O)N1 (stereo unspecified)	2	-3	1	.	92*	7	1
O=S(=O)(c1ccc(-c2nnc(SCc3ccccc3)o2)cc1)N1CCCC1	0	3	-2	.	24	-1	.
CCC(=O)c1cn(CC(=O)Nc2ccc(C)cc2C)c2ccccc12	0	7	4	33	-1	-4	0
Cc1nn(C)c(C)c1S(=O)(=O)N(CC(=O)Nc1ccc2c(c1)OCO2)c1ccc(C(C)C)cc1	1	-1	1	-1	-12	7	-2
CC(=O)Nc1ccc(S(=O)(=O)Oc2cccc(N3C(=O)C4CCCCC4C3=O)c2)cc1 (stereo unspecified)	0	3	6	.	17	-11	.
COc1cccc(NC(=O)CCC(=O)N2CC(C)Oc3ccc(C)cc32)c1 (stereo unspecified)	0	-5	-3	17	2	4	.
CCOc1ccc(N2CC(C(=O)Nc3ccccc3OC)CC2=O)cc1 (stereo unspecified)	0	-13	-2	-1	36	6	.
CN(C(=O)c1cccc(NC(=O)c2ccco2)c1)c1ccccc1	0	8	-2	-2	-5	-5	.
CC(C)Nc1nc(NC(C)C)nc(NS(=O)(=O)c2ccc(N)cc2)n1	2	3	3	-35	9	-3	.
C=CCNc1nc2ccccc2nc1NS(=O)(=O)c1ccc(OC)cc1	8	-4	3	-7	-6	-12	.
NC(=O)c1ccc[n+](Cc2ccc(-c3ccccc3)cc2)c1	0	8	13	.	7	-25	.
NS(=O)(=O)c1ccc(CNC(=O)Cc2ccccc2F)cc1	2	1	-8	4	2	-7	.
O=C(COC(=O)c1cc2c(s1)CCC2)Nc1ccc(F)cc1	36	4	3	17	2	-6	.
CC(c1nc2ccccc2c(=O)[nH]1)N1CCOCC1 (stereo unspecified)	0	8	-5	14	13	-1	.
COc1ccccc1NC(=O)Cn1c(=O)oc2ccccc21	6	7	0	-4	-3	-2	.
